An excerpt weighted towards active compounds, which were near 3.5% of everything screened.
MrgX1 ag: agonists of human MrgX1 receptor. Q96LB2. B-score at 10 µM. 310,000 compounds, 0.44% hits. MrgX1-HEK293 cells, Fluo-4 calcium fluorescence, agonist mode; stronger effect = higher value;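 active means calcium response B-score plate-corrected fluorescence ratio at least 3 library SD, with starting fluorescence B-score inside 5 SD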
Target sequence (Q96LB2 whole entry, looked up): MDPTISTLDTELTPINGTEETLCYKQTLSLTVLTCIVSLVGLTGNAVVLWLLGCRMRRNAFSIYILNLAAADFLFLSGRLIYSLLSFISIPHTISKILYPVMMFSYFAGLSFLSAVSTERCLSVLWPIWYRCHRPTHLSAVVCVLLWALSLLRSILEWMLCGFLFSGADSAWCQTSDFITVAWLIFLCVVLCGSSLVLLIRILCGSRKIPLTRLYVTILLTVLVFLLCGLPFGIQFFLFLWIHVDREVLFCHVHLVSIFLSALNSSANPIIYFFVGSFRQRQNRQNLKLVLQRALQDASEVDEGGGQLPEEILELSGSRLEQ
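Assay system: stable human MrgX1 HEK293 cell line. Quantity: 15,000 cells per well. Schedule: cells plated overnight, dye loaded 0.5 h 37 °C, 0.5 h room temperature. Detection: Fluo-4 NW calcium-flux fluorescence, kinetic read. Read-out basis: peak-minus-minimum fluorescence over baseline, converted to B scores. Control set: positive and negative control wells on each plate.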
RGS4 inh: inhibitors of human RGS4 | B-score at 10 µM | 310,000 compounds, 0.45% hits | HEK293 M3R/RGS4 inducible, Fluo-4 calcium flux; stronger effect = higher value; triggered by carbachol at its EC20;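 active means B-score, a plate-corrected calcium signal, over three deviations above library mean, with baseline fluorescence within five deviations of library mean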;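 further: RGS4 expression induced by doxycycline in cells with stable M3 receptor; B-score is computed from the integrated fluorescence ratio over baseline after carbachol; higher B-score means a larger calcium signal and so more RGS4 inhibition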
Target sequence (P49798 whole entry, looked up): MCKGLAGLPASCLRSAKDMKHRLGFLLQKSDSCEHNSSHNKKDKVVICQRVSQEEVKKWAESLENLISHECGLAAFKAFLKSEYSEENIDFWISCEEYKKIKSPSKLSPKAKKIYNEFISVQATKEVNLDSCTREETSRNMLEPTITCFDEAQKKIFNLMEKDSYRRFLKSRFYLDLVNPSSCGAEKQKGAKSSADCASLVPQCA
RGS4 pot: RGS4 potentiation or activation. HEK293 M3R/inducible RGS4, carbachol calcium flux Fluo4; stronger effect = lower value. B-score at 10 µM. 310,000 compounds, 0.92% hits. AID 463111;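 active means B-score of the integrated calcium signal more than 4 SD below the library mean, with starting fluorescence not abnormally high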;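 further: negative B-score means reduced calcium response which marks RGS4 activation or potentiation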
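Assay system: HEK293 FlpIn-TREx cells, stable M3R, doxycycline-inducible RGS4 / Probe or stimulus: carbachol, ECmax concentration / Times: overnight RGS4 induction, 30 min dye load 37 °C, 20 min compound RT / Signal: kinetic calcium fluorescence imaging with Fluo4-AM dye, 2 µM / Measure: Agonist-evoked peak-minus-minimum fluorescence over baseline, integrated ratio, B score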
MrgX1 allo act: human MrgX1 positive allosteric modulation, primary screen; Q96LB2; MrgX1-HEK293, Fluo-4 calcium flux, FDSS; stronger effect = higher value; B-score at 10 µM; 310,000 compounds, 0.63% hits;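 active means plate-corrected calcium response at least 3 library SD above typical, normal starting fluorescence, not activating the receptor alone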;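 further: compound read alongside a low EC10 to EC30 dose of BAM8-22 agonist; peak minus trough fluorescence over baseline measured at the second addition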
MrgX1 antag: blocks BAM8-22 activation of human MrgX1 receptor; MRGX1-HEK293 calcium flux, Fluo-4, BAM8-22 antagonism; stronger effect = lower value; B-score at 10 µM; 310,000 compounds, 1.3% hits; Q96LB2;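 active means calcium-response B-score plate-corrected more than 3 library SD below zero, starting fluorescence within 5 deviations, no agonist response on first addition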;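 further: peak minus trough fluorescence over baseline after final BAM8-22 challenge near maximal dose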
MrgX1 PAM conf: confirmation of human MrgX1 receptor positive allosteric modulators; activation (ratio percentage), % at 10 µM; shares compounds with MrgX1 allo act; 1,200 compounds, 13% hits; MrgX1-HEK293, Fluo-4 calcium fluorescence, FDSS;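 active means ratio at least 3 SD above the weak peptide control, stable starting fluorescence, no direct agonism earlier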;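 further: compound followed by low BAM8-22 agonist challenge near EC20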
HEK293 Ca flux: MrgX1 antagonist counter-screen hit in parental HEK293 cells; shares compounds with MrgX1 antag; Fluo-4 calcium fluorescence, FDSS; fluorescence ratio F(max-min)/F0 at 10 µM; 4,000 compounds, 2% hits;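 active means duplicate-averaged calcium fluorescence ratio at least three times the standard deviation of buffer wells, a nonspecific response in parental cells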
HEK293 Ca counter: MrgX1 allosteric activator counter-screen hit in parental HEK293 cells; shares compounds with MrgX1 antag; parental HEK293 calcium flux, Fluo-4 fluorescence ratio; stronger effect = higher value; fluorescence ratio F(max-min)/F0 at 10 µM; 4,000 compounds, 0.4% hits; AID 624114;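 active means calcium fluorescence ratio, averaged over duplicates, at least 3 SD of the buffer-well ratio, meaning a nonspecific response in receptor-free cells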;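 further: untransfected parental HEK293 lacking MrgX1 used as counterscreen for MrgX1 allosteric activators; fluorescence change taken during the second addition on a kinetic imager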
HEK293 Ca cntr2: counter-screen for MrgX1 activators: effect in parental HEK293 cells; 4,000 compounds, 8.7% hits; shares compounds with MrgX1 antag; Fluo-4 calcium fluorescence (FDSS); stronger effect = higher value; fluorescence ratio F(max-min)/F0 at 10 µM;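 active means calcium fluorescence ratio at least three times the spread of buffer wells, meaning a non-specific response in parental cells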
Numbers stand for hits; - = inactive; . = not tested or not shown.

SMILES	MrgX1 ag	RGS4 inh	RGS4 pot	MrgX1 allo act	MrgX1 antag	MrgX1 PAM conf	HEK293 Ca flux	HEK293 Ca counter	HEK293 Ca cntr2
O=C(c1cc2cc(F)ccc2[nH]1)N1CCCC(Nc2ccc(F)cc2)C1 (centres undefined)	-	-	-	12.6	-	-	-	-	-
CN(Cc1cnccn1)Cc1nc(Cc2ccccc2F)no1	-	-	-	10.3	-	-	-	-	-
Cc1ccnc(NC(=O)CCC(=O)N(CC(=O)NC2CCCCC2)Cc2cccs2)c1	-	-	-	-	-	.	.	.	.
COc1ccc(CCN2C(=S)N(c3ccccc3)C(=O)C2CC(=O)O)cc1OC (centres undefined)	-	-	-	-	-	.	.	.	.
CC(NC(=O)COc1ccccc1Cl)c1ccccc1 (centres undefined)	-	-	-	7.2	-	-	-	-	-
Cc1ccc2nc(-c3ccncc3)c(NC3CCCC3)n2c1	-	-	-	-	-	.	.	.	.
Cc1ccc2c(c1)N(C(=O)CCC(=O)NCCCN1CCC(Cc3ccccc3)CC1)CCO2	-	-	-	-	-	.	.	.	.
CSc1ccccc1NC(=O)CSc1nnc(Cc2ccccc2)o1	-	-	-	-	-	.	.	.	.
COc1ccccc1NC(=S)N(Cc1ccccc1)Cc1cccnc1	-	-	-	-	-	.	.	.	.
C=CCc1ccccc1Oc1cc(F)nc(N)n1	-	-	-	15	-	9.9%	-	-	-
O=C(COc1ccc([N+](=O)[O-])cc1)NCC(c1cccs1)N1CCOCC1 (centres undefined)	-	-	-	-	-	.	.	.	.
CSc1ncccc1C(=O)NC1CC(C)(C)Cc2c1cnn2-c1ccccc1C (centres undefined)	-	-	-	16.6	-	-	-	-	-
O=C(c1ccc(S(=O)(=O)N2CCCC2)cc1)N(c1ccc(F)cc1)C1C=CS(=O)(=O)C1 (centres undefined)	-	-	-	-	-	.	.	.	.
CC(=O)NC(Cc1ccc(F)cc1)C(=O)NC1CCN(C(=O)Nc2ccc(F)cc2)CC1 (centres undefined)	-	-	-	59.5	-	-	-	-	-
Cc1c(Br)c([N+](=O)[O-])nn1CC(=O)Nc1ccc(C(C)C)cc1	-	-	-	-	-	.	.	.	.
CC(NC(=O)c1ccccc1)C(=O)N/N=C/c1ccco1 (centres undefined)	-	-	-	-	-	.	.	.	.
CCNC(=O)CN1c2cccc3cccc(c23)S1(=O)=O	-	-	-	22	-	-	-	-	-
CCN(CC)S(=O)(=O)c1cc(C(=O)Nc2ccc(Cl)cn2)ccc1C	-	-	-	20	-	12%	-	-	-
Cc1ccc(-c2[nH]ncc2C(=O)c2ccc(Br)cc2)c(O)c1	-	-	-	8.66	-	-	-	-	-
O=C(C1CC1)N1CCc2cc(S(=O)(=O)NCc3ccccc3)ccc21	-	-	-	-	-	.	.	.	.
NC(=O)C1CCN(C(=O)CCC(=O)c2ccc(Br)cc2)CC1	-	-	-	8.7	-	-	-	-	-
Nc1c(C=C2C=CC(=O)C=C2)c(=O)nc2sc(CC(=O)N3CCCC3)nn12	-	-	-	-	-	.	.	.	.
Oc1ccc(NC(=S)Nc2ccc(O)cc2)cc1	-	-	-	10	-	-	-	-	-
Cc1cc(C(=O)CCl)c(C)n1Cc1ccco1	-	-	-	7	-	-	-	-	-
CCN1C=C(Cc2ccccc2C)C2=C(C1)C(c1ccccc1C)C(C#N)=C(N)O2 (centres undefined)	-	-	-	18.1	-	-	-	-	-
SMILES	MrgX1 ag	RGS4 inh	RGS4 pot	MrgX1 allo act	MrgX1 antag	MrgX1 PAM conf	HEK293 Ca flux	HEK293 Ca counter	HEK293 Ca cntr2
Cc1ccc(NC(=O)c2ccc([N+](=O)[O-])o2)c(C)c1	-	-	-	-	-	.	.	.	.
CCN(C(=O)CSc1nc2ccccc2o1)c1c(N)n(Cc2ccccc2)c(=O)[nH]c1=O	-	-	-	-	-	.	.	.	.
CCN(CC)C(=O)CSc1nnc2nnc3cc(OC)ccc3n12	-	-	-	-	-	.	.	.	.
CCCCc1nc2cc(C(=O)N3CCCCC3CCNC(C)=O)ccc2o1 (centres undefined)	-	-	-	-	-	.	.	.	.
Cc1cccc(N2CCN(C(=O)c3ccc4c(c3)OCCO4)CC2)c1C	-	-	-	-	-	.	.	.	.
Cc1ccc(-c2c(C#N)c(N)nc3c2CCCCC3)o1	-	-	-	-	-	.	.	.	.
Cc1ccc(S(=O)(=O)CC(O)COc2ccc(C#N)cc2)cc1 (centres undefined)	-	-	-	-	-	.	.	.	.
N#CC1=C(N)OC2=C(CCc3ccccc32)C1c1ccccc1 (centres undefined)	-	-	-	9.71	-	-	-	-	-
CCCn1cc(S(=O)(=O)c2ccc(C)cc2)c(=O)c2cc(OC)c(OC)cc21	-	-	-	-	-	.	.	.	.
CC1CCCC(C)N1C(=O)CSc1nnc(NC(=O)c2cccs2)s1 (centres undefined)	-	-	-	14	-	-	-	-	-
COc1cccc(CNC(=O)Cc2ccc(OC)c(S(=O)(=O)N3CCOCC3)c2)c1	-	-	-	-	-	.	.	.	.
Fc1cccc(Nc2nc3ccccc3n3nnnc23)c1	-	-	-	-	-	.	.	.	.
CN(C)S(=O)(=O)c1cccc(C(=O)NCCCn2ccnc2)c1	-	-	-	-	-	.	.	.	.
Cc1ccc(Cl)cc1NC(=O)N(C)CCO	-	-	-	-	-	.	.	.	.
COCCN1CCN(C(=O)C2CCC(=O)N(Cc3cccc(C(F)(F)F)c3)C2)CC1 (centres undefined)	-	-	-	-	-	.	.	.	.
O=C(c1cc2nc(-c3ccc(F)cc3)cc(C(F)(F)F)n2n1)N1CCCCC1c1cccnc1 (centres undefined)	-	-	-	7.1	-	-	-	-	-
CNc1nc(Sc2ccc(C)cc2)cc(C(F)(F)F)n1	-	-	-	14.5	-	16.2%	-	-	-
COc1cc(CN2CCN(Cc3cccc(OC)c3OC)CC2)cc(OC)c1	-	-	-	-	-	.	.	.	.
CCOC(=O)/C(C#N)=C/c1cn(CCC(=O)O)nc1-c1ccc(F)cc1	-	-	-	-	-	.	.	.	.
Cc1cc(NC2CCCC2)n2nc(C)c(-c3ccccc3)c2n1	-	-	-	6.8	-	-	-	-	-
Cc1ccc(OCC(=O)Nc2ccc(N3CCN(C(=O)c4ccco4)CC3)cc2)cc1C	-	-	-	10	-	-	-	-	-
CCOc1ccc(C2CC(=O)N(Nc3ccc([N+](=O)[O-])cc3[N+](=O)[O-])C2=O)cc1 (centres undefined)	-	-	-	-	-	.	.	.	.
Cn1c(CCNC(=O)c2ccco2)nc2cc(NC(=O)C3CCCCC3)ccc21	-	-	-	-	-	.	.	.	.
CC(C)N(C(=O)COc1ccc(Br)cc1Cl)C(C)C	-	-	-	21.2	-	6.4%	-	-	-
O=C(CCC1CCN(Cc2ccccc2O)CC1)NC1CC1	-	-	-	8.11	-	-	-	-	-

Screens (PubChem BioAssay)
